Common to all, as to format: functional, cell-based
The test system of one experiment is HCT-116. Kind of experiment: Antiproliferative activity against human HCT116 cells incubated for 48 hrs by MTT assay. Particulars: HCT-116, 48 h. In outline: (§1)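 Cells kept at 37 °C in humidified 5% CO2: MDA-MB-231, MCF-7, HeLa and HCT116 in RPMI-1640; PC-3 in DMEM/F12; both media had 10% FBS. Compounds came from 60 mM DMSO stocks diluted in medium. At 70–80% confluence, cells got fresh medium with compound for 48 h at 37 °C, with 0.1% DMSO as negative control. MTT (5 mg/mL stock) was added for 4 h, and formazan was dissolved in DMSO and read at 570 nm. % inhibition was taken relative to control, IC50 was fitted, and data are mean ± SD of three independent experiments in duplicate.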
Background: Tetrazolium assays rely on reduction of a dye to a coloured formazan, in cell work by metabolically active cells.

The next experiment relates to MDA-MB-231. The experiment in a line: Antiproliferative activity against human MDA-MB-231 cells incubated for 48 hrs by MTT assay. Particulars: MDA-MB-231, 48 h. The method in brief:
as §1

A further experiment has as its system MCF7. Kind of experiment: Antiproliferative activity against human MCF7 cells incubated for 48 hrs by MTT assay. The conditions noted are these: MCF7, 48 h. The method in brief:
as §1

The next experiment relates to HeLa. Kind of experiment: Antiproliferative activity against human HeLa cells incubated for 48 hrs by MTT assay. In outline:
as §1

Another experiment relates to PC-3. Kind of experiment: Antiproliferative activity against human PC3 cells incubated for 48 hrs by MTT assay. Particulars: PC-3, 48 h. In outline: as §1

Each structure is given as a SMILES string.

Usually IC50 stands for the concentration that gives 50% inhibition. Lower therefore signals inhibition by little substance. Turning to `CS(=O)(=O)c1ccc(Nc2nccc(Nc3nc4ccc(Cl)cc4s3)n2)cc1`, the IC50 is 1.35 µM in the experiment with HCT-116; greater than 50 µM in the experiment with MDA-MB-231; greater than 50 µM in the experiment with MCF7; 1.4 µM in the experiment on HeLa; greater than 50 µM in the experiment with PC-3.
Turning to `Cc1cnc(Nc2ccc(N3CCCCC3)cc2)nc1Nc1nc2ccccc2s1`, the IC50 with HCT-116 is 18.7 µM; in the experiment on MDA-MB-231, 37.2 µM; in the experiment with MCF7, greater than 50 µM; with HeLa, 4.34 µM; in the experiment with PC-3, greater than 50 µM.
On to `Cc1ccc2nc(Nc3nc(Nc4ccc(S(N)(=O)=O)cc4)ncc3C)sc2c1`, for which the IC50 with HCT-116 was 3.87 µM; in the experiment with MDA-MB-231, 9.08 µM; in the experiment on MCF7, greater than 50 µM; in the experiment on HeLa, 3.28 µM; in the experiment with PC-3, 2.71 µM.
The like results for `Cc1ncc(-c2ccnc(Nc3ccc(S(C)(=O)=O)cc3)n2)n1C(C)C` [AZD-5438] were, in that order, 0.47 µM, 7.2 µM, 10.7 µM, 0.73 µM and 0.36 µM.
Taken in the same sequence, the figures for `Cc1cnc(Nc2ccc(S(C)(=O)=O)cc2)nc1Nc1nc2ccc(F)cc2s1` were 24 µM, greater than 50 µM, 3.26 µM, greater than 50 µM and greater than 50 µM.
Turning to `Cc1cnc(Nc2ccc(C(C)C)cc2)nc1Nc1nc2ccccc2s1`, the half-maximal inhibitory concentration (IC50) in the experiment on HCT-116, in the experiment with MDA-MB-231, with MCF7, with HeLa and in the experiment on PC-3 was greater than 50 µM in each case.
As for `COc1ccc2nc(Nc3nc(Nc4ccc(S(N)(=O)=O)cc4)ncc3F)sc2c1`, the IC50 with HCT-116 was 11.5 µM; with MDA-MB-231, 26.6 µM; in the experiment on MCF7, greater than 50 µM; in the experiment with HeLa it was 13 µM; with PC-3, greater than 50 µM.
For `COc1ccc2nc(Nc3nc(Nc4ccc(S(C)(=O)=O)cc4)ncc3F)sc2c1`, the IC50 in the experiment with HCT-116 amounted to 2.63 µM; in the experiment on MDA-MB-231, 4.74 µM; in the experiment with MCF7 it was 5.85 µM; in the experiment with HeLa it was 25.4 µM; with PC-3, 1.27 µM.
For the compound `COc1ccc(Nc2ncc(C)c(Nc3nc4ccccc4s3)n2)cc1`, the IC50 in the experiment with HCT-116, in the experiment with MDA-MB-231, with MCF7, in the experiment on HeLa and in the experiment on PC-3 was greater than 50 µM in each case.
As to `COc1cccc(Nc2ncc(C)c(Nc3nc4ccccc4s3)n2)c1`, the IC50 with HCT-116, in the experiment with MDA-MB-231, in the experiment on MCF7, in the experiment on HeLa and with PC-3 was greater than 50 µM in each case.
With `COc1ccc2nc(Nc3nc(Nc4ccc(S(N)(=O)=O)cc4)ncc3C)sc2c1`, the IC50 with HCT-116 is 7.86 µM; with MDA-MB-231, greater than 50 µM; in the experiment with MCF7 it was greater than 50 µM; in the experiment on HeLa, 36.7 µM; in the experiment on PC-3, greater than 50 µM.
With `COc1ccc2nc(Nc3ccnc(Nc4ccc(S(C)(=O)=O)cc4)n3)sc2c1`, the IC50 is 2.27 µM in the experiment on HCT-116; 32.7 µM in the experiment on MDA-MB-231; greater than 50 µM with MCF7; 4.13 µM in the experiment on HeLa; 2.7 µM in the experiment on PC-3.
Regarding `COc1ccc2nc(Nc3ccnc(Nc4ccc(S(N)(=O)=O)cc4)n3)sc2c1`, the IC50 in the experiment with HCT-116 is 1.48 µM; in the experiment with MDA-MB-231 it was 6.24 µM; in the experiment with MCF7, 11 µM; with HeLa it was 1.73 µM; in the experiment on PC-3, 3.03 µM.
The like results for `CS(=O)(=O)c1ccc(Nc2ncc(F)c(Nc3nc4ccc(Cl)cc4s3)n2)cc1` were, in that order, 20.7 µM, 11.1 µM, greater than 50 µM, greater than 50 µM and greater than 50 µM.
In the case of `NS(=O)(=O)c1ccc(Nc2ncc(F)c(Nc3nc4ccc(Cl)cc4s3)n2)cc1`, the IC50 came to 8.62 µM in the experiment with HCT-116; 2.79 µM in the experiment with MDA-MB-231; 8.34 µM with MCF7; 8.77 µM in the experiment on HeLa; 1.43 µM in the experiment on PC-3.

Source of the values: ChEMBL document CHEMBL4351008, “Discovery of novel pyrimidine-based benzothiazole derivatives as potent cyclin-dependent kinase 2 inhibitors with anticancer activity” (Eur J Med Chem, 2019).
